Test results from ChEMBL document CHEMBL1148671, “Synthesis and antibacterial activity of C12 des-methyl ketolides” (2006).
≈ marks a conversion by molar mass, not a printed value.

Key:
Type in all cases: functional
Enterococcus faecalis [1] = assay: Antibacterial activity against Enterococcus faecalis 29212 by broth microdilution method
In short: (§1)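 In vitro activity was read as the minimum inhibitory concentration (MIC) by broth microdilution and reported in μg/mL. The S. pneumoniae panel included erythromycin-resistant strains carrying mef or erm genes. Telithromycin and clarithromycin were run as comparators in every assay.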

Streptococcus pneumoniae [2] = assay: Antibacterial activity against erythromycin-resistant Streptococcus pneumoniae mef S 3427 by broth microdilution method
Streptococcus pyogenes = assay: Antibacterial activity against Streptococcus pyogenes 8668 by broth microdilution method; in short: as §1
Streptococcus pneumoniae [3] = assay: Antibacterial activity against erythromycin-resistant Streptococcus pneumoniae erm 6849 by broth microdilution method
Streptococcus pneumoniae [4] = assay: Antibacterial activity against Streptococcus pneumoniae 297-749 by broth microdilution method; in short: as §1
Haemophilus influenzae [5] = assay: Antibacterial activity against Haemophilus influenzae 2762 by broth microdilution method; in short: as §1
Staphylococcus aureus [6] = assay: Antibacterial activity against Staphylococcus aureus 29213 by broth microdilution method; details: ATCC29213; in short: as §1
Enterococcus faecalis [7] = assay: Antibacterial activity against Enterococcus faecalis bc11148-2 by broth microdilution method; in short: as §1
Staphylococcus aureus [8] = assay: Antibacterial activity against Staphylococcus aureus 33591 by broth microdilution method; in short: as §1
[9] = test system: Staphylococcus epidermidis; assay: Antibacterial activity against Staphylococcus epidermidis f50654 by broth microdilution method; in short: as §1
Streptococcus pneumoniae [10] = assay: Antibacterial activity against erythromycin-resistant Streptococcus pneumoniae mef 5654 by broth microdilution method
Streptococcus pneumoniae [11] = assay: Antibacterial activity against Streptococcus pneumoniae 49619 by broth microdilution method; in short: as §1
Haemophilus influenzae [12] = assay: Antibacterial activity against Haemophilus influenzae 49247 by broth microdilution method; in short: as §1
Streptococcus pneumoniae [13] = assay: Antibacterial activity against Streptococcus pneumoniae 280-962 by broth microdilution method; in short: as §1
[14] = test system: Staphylococcus epidermidis; assay: Antibacterial activity against Staphylococcus epidermidis 14990 by broth microdilution method; in short: as §1

SMILES: CC[C@H]1OC(=O)[C@H](C)C(=O)[C@H](C)[C@@H](O[C@@H]2O[C@H](C)C[C@H](N(C)C)[C@H]2O)[C@](C)(OC)C[C@@H](C)C(=O)[C@H](C)[C@@H]2[C@@H]1OC(=O)N2CCCCn1cnc(-c2ccc(OC)nc2)c1
- MIC (Enterococcus faecalis [1]): ≤ 0.05 µg/mL
- MIC (Streptococcus pneumoniae [2]): 0.1 µg/mL (≈ 0.121 µM)
- MIC (Streptococcus pyogenes): ≤ 0.05 µg/mL
- MIC (Streptococcus pneumoniae [3]): 50 µg/mL (≈ 60.4 µM)
- MIC (Streptococcus pneumoniae [4]): ≤ 0.05 µg/mL
- MIC (Haemophilus influenzae [5]): 1.56 µg/mL (≈ 1.88 µM)
- MIC (Staphylococcus aureus [6]): 0.2 µg/mL (≈ 0.242 µM)
- MIC (Enterococcus faecalis [7]): 6.25 µg/mL (≈ 7.55 µM)
- MIC (Staphylococcus aureus [8]): > 50 µg/mL
- MIC [9]: 0.2 µg/mL (≈ 0.242 µM)
- MIC (Streptococcus pneumoniae [10]): 0.78 µg/mL (≈ 0.942 µM)
- MIC (Streptococcus pneumoniae [11]): ≤ 0.05 µg/mL
- MIC (Haemophilus influenzae [12]): 6.25 µg/mL (≈ 7.55 µM)
- MIC (Streptococcus pneumoniae [13]): ≤ 0.05 µg/mL
- MIC [14]: 0.1 µg/mL (≈ 0.121 µM)

SMILES: CC[C@H]1OC(=O)[C@H](C)C(=O)[C@H](C)[C@@H](O[C@@H]2O[C@H](C)C[C@H](N(C)C)[C@H]2O)[C@](C)(OC)C[C@@H](C)C(=O)[C@H](C)[C@@H]2[C@@H]1OC(=O)N2CCCC(C)(C)n1cnc(-c2cccnc2)c1
- MIC (Enterococcus faecalis [1]): 0.1 µg/mL (≈ 0.121 µM)
- MIC (Streptococcus pneumoniae [2]): 0.2 µg/mL (≈ 0.242 µM)
- MIC (Streptococcus pyogenes): ≤ 0.05 µg/mL
- MIC (Streptococcus pneumoniae [3]): 0.4 µg/mL (≈ 0.484 µM)
- MIC (Streptococcus pneumoniae [4]): ≤ 0.05 µg/mL
- MIC (Haemophilus influenzae [5]): 1.56 µg/mL (≈ 1.89 µM)
- MIC (Staphylococcus aureus [6]): 0.2 µg/mL (≈ 0.242 µM)
- MIC (Enterococcus faecalis [7]): 1.56 µg/mL (≈ 1.89 µM)
- MIC (Staphylococcus aureus [8]): > 50 µg/mL
- MIC [9]: 0.1 µg/mL (≈ 0.121 µM)
- MIC (Streptococcus pneumoniae [10]): 1.56 µg/mL (≈ 1.89 µM)
- MIC (Streptococcus pneumoniae [11]): ≤ 0.05 µg/mL
- MIC (Haemophilus influenzae [12]): 3.13 µg/mL (≈ 3.79 µM)
- MIC (Streptococcus pneumoniae [13]): ≤ 0.05 µg/mL
- MIC [14]: 0.1 µg/mL (≈ 0.121 µM)

SMILES: CC[C@H]1OC(=O)[C@H](C)C(=O)[C@H](C)[C@@H](O[C@@H]2O[C@H](C)C[C@H](N(C)C)[C@H]2O)[C@](C)(OC)C[C@@H](C)C(=O)[C@H](C)[C@@H]2[C@@H]1OC(=O)N2CCCCc1ccc(-c2cccnc2)s1
- MIC (Enterococcus faecalis [1]): ≤ 0.05 µg/mL
- MIC (Streptococcus pneumoniae [2]): 0.1 µg/mL (≈ 0.123 µM)
- MIC (Streptococcus pyogenes): ≤ 0.05 µg/mL
- MIC (Streptococcus pneumoniae [3]): 6.25 µg/mL (≈ 7.68 µM)
- MIC (Streptococcus pneumoniae [4]): ≤ 0.05 µg/mL
- MIC (Haemophilus influenzae [5]): 3.13 µg/mL (≈ 3.84 µM)
- MIC (Staphylococcus aureus [6]): 0.2 µg/mL (≈ 0.246 µM)
- MIC (Enterococcus faecalis [7]): 25 µg/mL (≈ 30.7 µM)
- MIC (Staphylococcus aureus [8]): 50 µg/mL (≈ 61.4 µM)
- MIC [9]: 0.1 µg/mL (≈ 0.123 µM)
- MIC (Streptococcus pneumoniae [10]): 0.4 µg/mL (≈ 0.491 µM)
- MIC (Streptococcus pneumoniae [11]): ≤ 0.05 µg/mL
- MIC (Haemophilus influenzae [12]): 12.5 µg/mL (≈ 15.4 µM)
- MIC (Streptococcus pneumoniae [13]): ≤ 0.05 µg/mL
- MIC [14]: 0.2 µg/mL (≈ 0.246 µM)

SMILES: CC[C@H]1OC(=O)[C@H](C)C(=O)[C@H](C)[C@@H](O[C@@H]2O[C@H](C)C[C@H](N(C)C)[C@H]2O)[C@](C)(OC)C[C@@H](C)C(=O)[C@H](C)[C@@H]2[C@@H]1OC(=O)N2CCCCc1cnc(-c2cccnc2)s1
- MIC (Enterococcus faecalis [1]): ≤ 0.05 µg/mL
- MIC (Streptococcus pneumoniae [2]): 0.1 µg/mL (≈ 0.123 µM)
- MIC (Streptococcus pyogenes): ≤ 0.05 µg/mL
- MIC (Streptococcus pneumoniae [3]): 25 µg/mL (≈ 30.7 µM)
- MIC (Streptococcus pneumoniae [4]): ≤ 0.05 µg/mL
- MIC (Haemophilus influenzae [5]): 1.56 µg/mL (≈ 1.91 µM)
- MIC (Staphylococcus aureus [6]): 0.2 µg/mL (≈ 0.245 µM)
- MIC (Enterococcus faecalis [7]): 3.13 µg/mL (≈ 3.84 µM)
- MIC (Staphylococcus aureus [8]): > 50 µg/mL
- MIC [9]: 0.1 µg/mL (≈ 0.123 µM)
- MIC (Streptococcus pneumoniae [10]): 0.78 µg/mL (≈ 0.957 µM)
- MIC (Streptococcus pneumoniae [11]): ≤ 0.05 µg/mL
- MIC (Haemophilus influenzae [12]): 6.25 µg/mL (≈ 7.67 µM)
- MIC (Streptococcus pneumoniae [13]): ≤ 0.05 µg/mL
- MIC [14]: 0.2 µg/mL (≈ 0.245 µM)

SMILES: CC[C@H]1OC(=O)[C@H](C)C(=O)[C@H](C)[C@@H](O[C@@H]2O[C@H](C)C[C@H](N(C)C)[C@H]2O)[C@](C)(OC)C[C@@H](C)C(=O)[C@H](C)[C@@H]2[C@@H]1OC(=O)N2CCCCn1cnc(-c2ccc(C)nc2)c1
- MIC (Enterococcus faecalis [1]): 0.1 µg/mL (≈ 0.123 µM)
- MIC (Streptococcus pneumoniae [2]): 0.4 µg/mL (≈ 0.493 µM)
- MIC (Streptococcus pyogenes): ≤ 0.05 µg/mL
- MIC (Streptococcus pneumoniae [3]): 50 µg/mL (≈ 61.6 µM)
- MIC (Streptococcus pneumoniae [4]): ≤ 0.05 µg/mL
- MIC (Haemophilus influenzae [5]): 1.56 µg/mL (≈ 1.92 µM)
- MIC (Staphylococcus aureus [6]): 0.2 µg/mL (≈ 0.246 µM)
- MIC (Enterococcus faecalis [7]): 3.13 µg/mL (≈ 3.85 µM)
- MIC (Staphylococcus aureus [8]): > 50 µg/mL
- MIC [9]: 0.2 µg/mL (≈ 0.246 µM)
- MIC (Streptococcus pneumoniae [10]): 1.56 µg/mL (≈ 1.92 µM)
- MIC (Streptococcus pneumoniae [11]): ≤ 0.05 µg/mL
- MIC (Haemophilus influenzae [12]): 3.13 µg/mL (≈ 3.85 µM)
- MIC (Streptococcus pneumoniae [13]): ≤ 0.05 µg/mL
- MIC [14]: 0.2 µg/mL (≈ 0.246 µM)

SMILES: CC[C@H]1OC(=O)[C@H](C)C(=O)[C@H](C)[C@@H](O[C@@H]2O[C@H](C)C[C@H](N(C)C)[C@H]2O)[C@](C)(OC)C[C@@H](C)C(=O)[C@H](C)[C@@H]2[C@@H]1OC(=O)N2CCCCn1cnc(-c2cccnc2)c1
- MIC (Enterococcus faecalis [1]): 0.1 µg/mL (≈ 0.125 µM)
- MIC (Streptococcus pneumoniae [2]): 0.2 µg/mL (≈ 0.251 µM)
- MIC (Streptococcus pyogenes): ≤ 0.05 µg/mL
- MIC (Streptococcus pneumoniae [3]): 0.2 µg/mL (≈ 0.251 µM)
- MIC (Streptococcus pneumoniae [4]): ≤ 0.05 µg/mL
- MIC (Haemophilus influenzae [5]): 0.78 µg/mL (≈ 0.977 µM)
- MIC (Staphylococcus aureus [6]): 0.2 µg/mL (≈ 0.251 µM)
- MIC (Enterococcus faecalis [7]): > 50 µg/mL
- MIC (Staphylococcus aureus [8]): > 50 µg/mL
- MIC [9]: 0.2 µg/mL (≈ 0.251 µM)
- MIC (Streptococcus pneumoniae [10]): 1.56 µg/mL (≈ 1.95 µM)
- MIC (Streptococcus pneumoniae [11]): ≤ 0.05 µg/mL
- MIC (Haemophilus influenzae [12]): 6.25 µg/mL (≈ 7.83 µM)
- MIC (Streptococcus pneumoniae [13]): ≤ 0.05 µg/mL
- MIC [14]: 0.78 µg/mL (≈ 0.977 µM)
